# Assay outcomes as filed in PubChem BioAssay.
# MEKK3 PB1 HTS: raises or lowers MEK5 binding to the human MEKK3 PB1 domain; bead-based flow cytometry, Alexa488-MEK5 binding to MEKK3; actives lie on both sides; 0 = blocked by unlabeled MEK5, 100 = vehicle; Q99759; 290,000 compounds, 1.4% hits; binding response (% of control), % at 10 µM;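 active = binding response more than 3 SD above or below the average of its plate-row segment, actives on both sides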;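 also: Alexa488 bead fluorescence after subtracting the streptavidin-only scavenger bead signal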
# MEKK2 WT-MEK5: raises or lowers MEK5 binding to wildtype human MEKK2 PB1 domain; bead flow cytometry, Alexa488-MEK5 binding to MEKK2 WT; actives lie on both sides; binding response (% of control), % at 10 µM; Q9Y2U5; 290,000 compounds, 1.1% hits; in the data active = binding response below about 67% or above about 130%
# MEKK2mut PB1 HTS: signal of MEK5 binding to mutant human MEKK2 PB1 domain; bead flow cytometry, Alexa488-MEK5 binding to MEKK2 mutant; 290,000 compounds, 0.35% hits; percent response, % at 10 µM; in the data active = percent response above about 24%, passing the limit was not always enough
# PREPL inhibitor: inhibitors of human prolyl oligopeptidase-like enzyme PREPL. Q4J6C6. recombinant PREPL, fluorescence polarization activity-based probe. inhibition, % at 5.96 µM. 320,000 compounds, 0.68% hits. AID 2751; in the data active = inhibition above about 43%
# Target sequence (Q4J6C6 whole entry, looked up): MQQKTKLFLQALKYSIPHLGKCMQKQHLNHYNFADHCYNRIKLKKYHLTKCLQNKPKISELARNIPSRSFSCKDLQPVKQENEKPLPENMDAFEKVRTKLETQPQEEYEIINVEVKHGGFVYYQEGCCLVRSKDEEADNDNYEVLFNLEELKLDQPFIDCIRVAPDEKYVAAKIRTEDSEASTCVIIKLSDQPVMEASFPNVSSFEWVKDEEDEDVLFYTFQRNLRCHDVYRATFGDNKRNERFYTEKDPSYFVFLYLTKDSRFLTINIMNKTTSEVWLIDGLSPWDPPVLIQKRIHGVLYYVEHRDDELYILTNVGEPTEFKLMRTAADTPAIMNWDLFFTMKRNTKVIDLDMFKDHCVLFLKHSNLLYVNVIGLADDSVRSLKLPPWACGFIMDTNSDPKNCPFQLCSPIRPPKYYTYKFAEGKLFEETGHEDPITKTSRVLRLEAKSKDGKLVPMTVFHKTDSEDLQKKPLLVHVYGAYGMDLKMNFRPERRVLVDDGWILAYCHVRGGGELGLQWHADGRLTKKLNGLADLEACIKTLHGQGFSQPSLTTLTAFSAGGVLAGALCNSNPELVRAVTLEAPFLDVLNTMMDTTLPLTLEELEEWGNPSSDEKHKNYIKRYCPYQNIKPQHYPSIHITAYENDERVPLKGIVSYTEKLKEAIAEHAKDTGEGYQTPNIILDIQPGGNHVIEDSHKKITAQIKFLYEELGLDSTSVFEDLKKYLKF
# Apaf-1 inh: inhibitors of human Apaf-1 apoptosome; AID 489030; reconstituted apoptosome caspase-3 activity, DEVD-Rh110 fluorescence; 330,000 compounds, 0.71% hits; O14727; inhibition, % at 20 µM; active = inhibition of at least 40% at 20 µM
#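 Material: reconstituted apoptosome with Apaf-1, cytochrome c, caspase-9, procaspase-3, dATP. Technique: Rh110 fluorescence intensity. Buffer or medium: pH 7.5 Hepes buffer with CHAPS, BSA, DTT. Times: 30 min plus 50 min, RT.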
# UBC13 polyUb: inhibitors of human UBC13 polyubiquitin chain formation; 330,000 compounds, 0.47% hits; P61088; inhibition, % at 20 µM; TR-FRET; AID 485273; in the data active = inhibition above about 45%, passing the limit was not always enough
# Apaf-1 inh conf2: confirmation of Apaf-1 inhibitors; 1,800 compounds, 25% hits; AID 504614; inhibition, % at 20 µM; reconstituted apoptosome, caspase-3 DEVD-Rh110 fluorescence; shares compounds with Apaf-1 inh;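 active = mean inhibition of at least 40% at 20 µM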
# Rh110 quench: Rh110 signal interference in Apaf-1 inhibitor counter-screen. Rh110 fluorescence interference, quenched caspase reaction. shares compounds with Apaf-1 inh. activation (fluorescence interference), % at 20 µM. 1,800 tested, under 10 active;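 active = signal rise of 40% or more at 20 µM, treated as a fluorescence artifact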
# Fluor interf inh: counter-screen for Apaf-1 inhibitors: fluorescence interference, dose response; shares compounds with Apaf-1 inh; fluorescence interference counterscreen, Apaf-1 assay format; IC50, µM; 460 tested, under 10 active; AID 588538; call rule not given here
# A number is an active result; - = inactive; . = not tested or not shown; ! = not confirmed by another sample. Most compounds without a hit are left out; they make up all but 3.1% or so of the library.
SMILES,MEKK3 PB1 HTS,MEKK2 WT-MEK5,MEKK2mut PB1 HTS,PREPL inhibitor,Apaf-1 inh,UBC13 polyUb,Apaf-1 inh conf2,Rh110 quench,others
COc1ccccc1CNC(=O)CN1C(=O)NC(c2ccccc2)(c2ccc(C)c(C)c2)C1=O (centres undefined),.,.,.,.,65.9,-,-,-,
CCc1nnc(NC(=O)c2ccc(S(=O)(=O)N3CCCCC3)cc2)s1,-,-,-,-,54.7,-,-,-,
CCc1ccc(S(=O)(=O)/N=C2\C=C(Nc3ccc(C(=O)O)cc3)C(=O)c3ccccc32)cc1,-,-,-,-,96,-,89,-,Fluor interf inh=-
CCOC(=O)c1cc(-c2ccc(/C=C3/C(=O)N(c4ccc(C(=O)O)cc4)N=C3C)o2)ccc1Cl,-,-,-,-,50,-,-,-,
CN(C)c1cccc2cccc(N(C)C)c12,-,-,-,-,89.4,-,-,-,
Cc1[nH]n(-c2ccccc2)c(=O)c1/C=N/NC(=O)c1cccc([N+](=O)[O-])c1,-,-,-,-,55.7,-,53.1,-,Fluor interf inh=-
CCCN1CCc2nc(SCC(=O)Nc3ccc(C)c(Cl)c3)[nH]c(=O)c2C1,-,-,-,-,-,-,.,.,
Cc1ccc(C(C(=O)NC2CCCC2)N(Cc2cccs2)C(=O)CNC(=O)c2cccs2)o1 (centres undefined),-,-,-,-,-,-,.,.,
COCCCNCCCOc1ccc(C(C)(C)c2ccccc2)cc1,-,-,-,-,-,-,.,.,
COc1ccc(CN2CCC(C(=O)Nc3ccc(Oc4cccnc4)cc3)CC2)cc1,-,-,-,-,58.4,-,-,-,
C/C=C(\C)C(=O)NNC(=O)c1sc(-c2ccccc2)nc1C,-,-,-,-,-,-,.,.,
Cn1c(=O)c2cc(NCc3ccccc3)nnc2n(C)c1=O,-,-,-,-,93.8,-,-,-,
Cc1cccc(-n2c(N)c(C(=O)NCCN3CCOCC3)c3nc4ccccc4nc32)c1,-,-,-,-,51,-,-,-,
O=C(NC1CCN(Cc2ccccc2)CC1)C1CCN(S(=O)(=O)c2ccc(Cl)cc2)CC1,-,-,-,-,-,-,.,.,
COc1ccccc1N1CCN(C(=O)c2ccc3c(Cl)c4c(nc3c2)CCCC4)CC1,-,-,-,-,41.2,-,-,-,
Cc1oc(C(C)(C)C)cc1C(=O)NC1CCN(Cc2ccccc2)CC1,-,-,-,-,-,-,.,.,
CC(C)NC(=O)Nc1ccc2c(c1)C(=O)N([C@H](C)CO)C[C@H](C)[C@@H](CN(C)C(=O)Nc1ccc(C(F)(F)F)cc1)O2,.,.,.,-,-,-,.,.,
O/N=C/c1ccc(-c2ccccc2OC(F)(F)F)o1,-,-,-,-,-,-,.,.,
Cc1noc(C)c1-c1csc(N2CCC(C(N)=O)CC2)n1,.,.,.,-,-,-,.,.,
Cc1ccc(C(=O)OCC(=O)NC2CCCCCC2)c(C)c1,.,.,.,.,-,-,.,.,
CCOC(=O)C1CCN(C(=O)c2ccc3c(c2)NC(=O)/C(=C\c2cccc(C)c2)S3)CC1,-,-,-,-,40,-,-,-,
CCOc1ccccc1N1CSC2=C(C#N)C(c3c(OC)ccc4ccccc34)CC(=O)N2C1 (centres undefined),-,-,-,-,40.8,-,-,-,
Cc1nn(Cc2c(F)c(F)c(F)c(F)c2F)c(C)c1NC(=O)c1ccc(COc2ccc(Cl)cc2Cl)o1,-,-,-,-,46,-,-,-,
COc1ccc(NC(=O)CN(C)C(=O)C2CSC3(C)CCC(=O)N23)cc1 (centres undefined),.,.,.,-,43,-,-,-,
COCCN(Cc1ccccc1)C(=O)c1cccc(S(=O)(=O)N2CCN(c3ccccc3)CC2)c1,.,.,.,-,43,-,42,-,Fluor interf inh=-
SMILES,MEKK3 PB1 HTS,MEKK2 WT-MEK5,MEKK2mut PB1 HTS,PREPL inhibitor,Apaf-1 inh,UBC13 polyUb,Apaf-1 inh conf2,Rh110 quench,others
COc1ccc(-c2nn(-c3ccccc3)cc2CO)cc1,-,-,-,-,-,-,.,.,
Cc1nn(-c2ccccc2)c(C)c1CN(C)C(=O)c1ccc(S(=O)(=O)NCc2ccco2)cc1,.,.,.,-,48.9,-,-,-,
CCOC(=O)c1c(NC(=O)CN2CCN(C(=O)c3ccco3)CC2)sc2c1CCCC2,-,-,-,-,47.9,-,-,-,
CCOC(=O)C1=C(CC)Nc2ccccc2N=C1NC(=O)c1ccc(S(=O)(=O)N(C)C)cc1,-,-,-,-,-,-,.,.,
CN(C(=O)CSc1ncnc2sc3c(c12)CCCC3)C1CCS(=O)(=O)C1 (centres undefined),.,.,.,-,-,-,.,.,
CN1CCc2cccc3c2[C@@H]1Cc1ccc(O)c(O)c1-3,-,-,-,-,49.9,-,-,-,
Cc1cc(N2CCN(c3ccc([N+](=O)[O-])c4cccnc34)CC2)c2ccccc2n1,-,-,-,-,60,-,47,-,Fluor interf inh=-
N#CC1=C(N)Oc2cc(N)ccc2C1c1ccccc1F (centres undefined),-,-,-,-,-,-,.,.,
Cc1ccc(N=Nc2c(N)[nH]n3c(=O)cc(-c4ccccc4)nc23)cc1,-,-,-,-,54.9,-,63.8,-,Fluor interf inh=-
Cc1ccc(C(=O)Nc2cccc(C(F)(F)F)c2)cc1NC(=O)c1[nH]cnc1C(N)=O,.,.,.,-,-,-,.,.,
CCOC(=O)CNc1ccc2c(c1)OCO2,-,-,-,-,40,-,-,-,
CC1CCCC(NC(=O)COC(=O)c2ccc([N+](=O)[O-])s2)C1C (centres undefined),.,.,.,-,41.5,-,-,-,
CC(=O)c1ccc(N2C(=NC(=O)C3CCCCC3)SC3CS(=O)(=O)CC32)cc1 (centres undefined),-,-,-,-,-,-,.,.,
COc1cccc(NC(=O)CCN2C(=O)c3ccccc3Sc3ncccc32)c1,-,-,-,-,-,-,.,.,
CN(CC(=O)Nc1ccc(Cl)cc1)C(=O)c1sccc1-c1ccccc1,.,.,.,-,46,-,-,-,
Cc1ccc(S(=O)(=O)/N=C2\C=C(Nc3cccc(C(=O)O)c3)C(=O)c3ccccc32)cc1,-,-,-,-,94,-,98,-,Fluor interf inh=-
CN(C)c1cccc2c1c(NS(=O)(=O)c1cn(C)cn1)nn2C,-,-,-,-,61.9,-,-,-,
COc1cc([N+](=O)[O-])cc(/C=N/NC(=O)C(C)Nc2cccc3ccccc23)c1O (centres undefined),-,-,-,-,93.2,-,-,-,
Cc1ccc(S(=O)(=O)Oc2ccc3ccc(O)cc3c2)cc1,-,-,-,-,-,-,.,.,
